This passage reports AC40 and activation results from PubChem BioAssay AID493180 (Broad Institute, 2011).

SMILES strings stand for the structures. “And” between values parts separate entries of the source, which are not always exact repeats. Equal values may be shown once. The source made the active and inactive calls.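 The calls were made as follows: active = fitted curve reaching 40% activation at or below the top valid tested dose; inactive = the rest, or activity counter to the expected direction.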

For one assay, the system named is U2OS HRE-luciferase reporter, luminescence, HIF pathway activation. As to the kind of experiment: HRE-driven luciferase induction, U2OS – cell-based, luminescence, dry powder, set 3, dose response (AID 493180).
Settings: not given
The essentials: (§1)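 material = U2OS 3xHRE-luciferase reporter cells | compound = 8-point series in 3-fold steps, 7.5 mM top stock | detection = Steady-Glo luminescence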
For the molecule `c1ccc(-c2nnc(-c3ccccn3)nc2N2CCC(C3CCCCC3)C2)cc1` (stereo not drawn), the AC40 is 1.5 µM.

For `CCCCNC(=O)c1cc(-c2ccccc2)on1`, the AC40 was > 38 µM (inactive).

Regarding `O=C(NCCN1CCOCC1)c1cc(-c2ccccc2)on1`, the AC40 is > 38 µM (inactive).

As for `CC(C)(C)OC(=O)N1CCN(Cc2ccc(O)c3ncccc23)CC1`, the AC40 is > 4.6 µM (inactive).

As for `O=C(Nc1nc2ccccc2s1)c1cc(-c2ccccc2)on1`, the AC40 is > 1.5 µM (inactive).

As to `O=C(NCCCN1CCOCC1)c1cc(-c2ccccc2)on1`, the AC40 is > 38 µM (inactive).

For the molecule `O=C(Nc1nc(-c2ccccc2)cs1)c1cc(-c2ccccc2)on1`, the AC40 was > 4.6 µM (inactive).

Turning to `c1ccc(-c2nnc(-c3ccccn3)nc2N2CCC(N3CCOCC3)CC2)cc1`, the AC40 is 7.47 µM.

As to `Cc1ccc(Nc2nc(-c3ccccn3)nnc2-c2ccccc2)cn1`, the AC40 was 13.6 µM.

As for `Cc1ccc(CNc2nc(-c3ccccn3)nnc2-c2ccccc2)cc1`, the AC40 was 3.58 µM.

For the molecule `c1ccc(-c2nnc(-c3ccccn3)nc2Nc2nc3ccccc3s2)cc1`, the AC40 is 5.89 µM.

With `O=C(NCCCn1ccnc1)c1cc(-c2ccccc2)on1`, the AC40 is 28.9 µM.

On to `C=CCNc1nc(-c2ccccn2)nnc1-c1ccccc1`, for which the AC40 is 7.74 µM.

As to `Oc1ccc(CN2CCc3ccccc3C2)c2cccnc12`, the AC40 is 14.1 µM.

In the case of `CN(C)c1nc(-c2ccccn2)nnc1-c1ccccc1`, the AC40 is 12.9 µM.

As for `Cn1c(-c2ccccc2)cnc1Nc1nc(-c2ccccn2)nnc1-c1ccccc1`, the AC40 is 5.83 µM.

On to `O=C(NCCCCO)c1cc(-c2ccccc2)on1`, for which the AC40 is 12 µM.

Take `CC(Nc1nc(-c2ccccn2)nnc1-c1ccccc1)c1ccccc1` (stereo not drawn): the AC40 is 1.94 µM.

Take `O=C(NCC1CC1)c1cc(-c2ccccc2)on1`: the AC40 is 31 µM.

`c1ccc(-c2nnc(-c3ccccn3)nc2N2CCN(c3ccncc3)CC2)cc1`: the AC40 is 4.63 µM.

As for `Cc1cccc(CNc2nc(-c3ccccn3)nnc2-c2ccccc2)c1`, the AC40 is 4.5 µM.

For `c1ccc(-c2cccc(CNc3nc(-c4ccccn4)nnc3-c3ccccc3)c2)cc1`, the AC40 is 1 µM.

For the molecule `C[C@H](Nc1nc(-c2ccccn2)nnc1-c1ccccc1)C1CCCCC1`, the AC40 was 2.59 µM.

Regarding `Oc1ccc(CN2CCC3CCCCC3C2)c2cccnc12` (stereo not drawn), the AC40 was 34.8 µM.

Turning to `c1ccc(-c2nnc(Nc3nc(-c4ccccn4)nnc3-c3ccccc3)s2)cc1`, the AC40 was 25.3 µM.

Regarding `O=C(c1cc(-c2ccccc2)on1)N1CCc2cccnc21`, the AC40 was > 4.6 µM (inactive).

As for `OCCCNc1nc(-c2ccccn2)nnc1-c1ccccc1`, the AC40 is 22.2 µM.

For `O=C(NCCCO)c1cc(-c2ccccc2)on1`, the AC40 is > 38 µM (inactive).

With `O=C(c1cc(-c2ccccc2)on1)N1CCC(N2CCOCC2)CC1`, the AC40 was > 4.6 µM (inactive).

`Cc1ccccc1CNc1nc(-c2ccccn2)nnc1-c1ccccc1`: the AC40 was 5.58 µM.

Consider `Oc1ccc(CNC2Cc3ccccc3C2)c2cccnc12`, for which the AC40 is > 38 µM (inactive).

For `COc1cccc(CNc2nc(-c3ccccn3)nnc2-c2ccccc2)c1`, the AC40 is 2.83 µM.

Consider `c1ccc(-c2nnc(-c3ccccn3)nc2NCC2CC2)cc1`, for which the AC40 was 7.63 µM.

As to `C[C@@H](Nc1nc(-c2ccccn2)nnc1-c1ccccc1)c1ccccc1`, the AC40 was 5.22 µM.

`c1ccc(-c2ccc(CNc3nc(-c4ccccn4)nnc3-c3ccccc3)cc2)cc1`: the AC40 is 1.09 µM.

As for `c1ccc(-c2nnc(-c3ccccn3)nc2NCc2ccccn2)cc1`, the AC40 is 22 µM.

On to `Cc1ccc(CNc2nc(-c3ccccn3)nnc2-c2ccccc2)cc1C`, for which the AC40 is 2.12 µM.

For `O=C(NCCN1CCCCC1)c1cc(-c2ccccc2)on1`, the AC40 is 2.5 µM.

On to `c1ccc(-c2cnc(Nc3nc(-c4ccccn4)nnc3-c3ccccc3)s2)cc1`, for which the AC40 was > 4.6 µM (inactive).

As to `c1ccc(-c2nnc(-c3ccccn3)nc2NCC2CCCCC2)cc1`, the AC40 is 3.5 µM.

For `CC(C)(C)CCNc1nc(-c2ccccn2)nnc1-c1ccccc1`, the AC40 was 3.2 µM and 1.8 µM.

Take `c1ccc(-c2nnc(-c3ccccn3)nc2NCCc2ccccn2)cc1`: the AC40 is 12.5 µM.

Turning to `OCC1CCN(Cc2ccc(O)c3ncccc23)CC1`, the AC40 was > 4.6 µM (inactive).

As to `c1ccc(CCNc2nc(-c3ccccn3)nnc2-c2ccccc2)cc1`, the AC40 was 2.69 µM.

Consider `Cc1cccc(Nc2nc(-c3ccccn3)nnc2-c2ccccc2)n1`, for which the AC40 is 14.2 µM.

As for `CN1CCN(c2nc(-c3ccccn3)nnc2-c2ccccc2)CC1`, the AC40 was 21.7 µM.

Regarding `O=C(Nc1cn2ccccc2n1)c1cc(-c2ccccc2)on1`, the AC40 was > 4.6 µM (inactive).

On to `Clc1cccc(CNc2nc(-c3ccccn3)nnc2-c2ccccc2)c1`, for which the AC40 was 2.21 µM.

As to `CC(C)(C)c1ccc(CNc2nc(-c3ccccn3)nnc2-c2ccccc2)cc1`, the AC40 was 2.15 µM.

Turning to `c1ccc(-c2csc(Nc3nc(-c4ccccn4)nnc3-c3ccccc3)n2)cc1`, the AC40 was 1.39 µM.

Regarding `O=C(Nc1ccc2ccccc2n1)c1cc(-c2ccccc2)on1`, the AC40 is > 4.6 µM (inactive).

For `c1ccc(-c2nnc(-c3ccccn3)nc2N2CCC(c3ccccc3)C2)cc1` (stereo not drawn), the AC40 is 2.54 µM.

Turning to `c1ccc(-c2nnc(-c3ccccn3)nc2Nc2cnc3ccccc3n2)cc1`, the AC40 was 7.45 µM.

Turning to `C[C@@H](Nc1nc(-c2ccccn2)nnc1-c1ccccc1)C1CCCCC1`, the AC40 was 5.21 µM.

On to `c1ccc(-c2nnc(-c3ccccn3)nc2NCc2cccnc2)cc1`, for which the AC40 is 16.3 µM.

Take `c1ccc(CNc2nc(-c3ccccn3)nnc2-c2ccccc2)cc1`: the AC40 is 5.63 µM.

Turning to `COc1ccccc1N1CCN(Cc2ccc(O)c3ncccc23)CC1`, the AC40 is > 38 µM (inactive).

Consider `OCC1CCN(c2nc(-c3ccccn3)nnc2-c2ccccc2)CC1`, for which the AC40 was 21.1 µM.

As for `c1ccc(-c2nnc(-c3ccccn3)nc2NCCCN2CCOCC2)cc1`, the AC40 is 7.33 µM.

As to `c1ccc(-c2nnc(-c3ccccn3)nc2NCC2CCOCC2)cc1`, the AC40 is 22.8 µM.

Regarding `COc1ccc(CNc2nc(-c3ccccn3)nnc2-c2ccccc2)cc1`, the AC40 is 3.7 µM.

On to `O=C(c1cc(-c2ccccc2)on1)N1CCC(CO)CC1`, for which the AC40 is > 4.6 µM (inactive).

For the molecule `c1ccc(-c2nnc(-c3ccccn3)nc2NCCN2CCOCC2)cc1`, the AC40 is 15.3 µM.

Test system in another assay: not listed separately
The assay is described as above. Conditions: U2OS HRE-luciferase reporter, luminescence, HIF pathway activation; at 38 µM (top of the series). In outline:
as §1
In general terms: Reporter assays use an easily measured gene product as a stand-in for the process of interest.
On to `O=C(NC1CCc2ccccc2C1)c1cc(-c2ccccc2)on1` (stereo not drawn), for which the activation was -0.627% (inactive).

Consider `CC(C)(C)CCNC(=O)c1cc(-c2ccccc2)on1`, for which the activation is 19.3% (inactive).

In the case of `CN(C)CCNC(=O)c1cc(-c2ccccc2)on1`, the activation was 1.68% (inactive).

Regarding `O=C(NCC1CCCCC1)c1cc(-c2ccccc2)on1`, the activation was 3.45% (inactive).

On to `Oc1ccc(CN2CCc3ccccc3C2)c2cccnc12`, for which the activation is 1.34% (inactive).

In the case of `O=C(c1cc(-c2ccccc2)on1)N1CCC(N2CCCC2)CC1`, the activation was 0.044% (inactive).

`N#CC1(c2ccccc2)CCN(Cc2ccc(O)c3ncccc23)CC1`: the activation is 6.8% (inactive).

Turning to `O=C(NCc1ccccc1)c1cc(-c2ccccc2)on1`, the activation was 0.892% (inactive).

As to `Oc1ccc(CNC2CCc3ccccc32)c2cccnc12` (stereo not drawn), the activation was 11.5% (inactive).

With `O=C(Nc1ncc2ccccc2n1)c1cc(-c2ccccc2)on1`, the activation is 2.48% (inactive).

`Cc1cccc(NC(=O)c2cc(-c3ccccc3)on2)n1`: the activation was 1.4% (inactive).

For `Cc1ccccc1CNC(=O)c1cc(-c2ccccc2)on1`, the activation is 1.28% (inactive).

Turning to `O=C(Nc1nnc(-c2ccccc2)s1)c1cc(-c2ccccc2)on1`, the activation is 0.329% (inactive).

On to `O=C(c1cc(-c2ccccc2)on1)N1CCN(c2ccncc2)CC1`, for which the activation is -1.02% (inactive).

For `O=C(Nc1cnc2ccccc2c1)c1cc(-c2ccccc2)on1`, the activation was 0.049% (inactive).

As to `O=C(NC1Cc2ccccc2C1)c1cc(-c2ccccc2)on1`, the activation is 2.88% (inactive).

Turning to `Cn1c(-c2ccccc2)cnc1NC(=O)c1cc(-c2ccccc2)on1`, the activation was 0.636% (inactive).

Turning to `CC1CN(Cc2ccc(O)c3ncccc23)CC(C)O1` (stereo not drawn), the activation is 2.27% (inactive).

In the case of `Cn1c(NC(=O)c2cc(-c3ccccc3)on2)nc2ccccc21`, the activation is 0.384% (inactive).

For the molecule `Cc1cccc(CNC(=O)c2cc(-c3ccccc3)on2)c1`, the activation was -1.13% (inactive).

As to `O=C(Nc1ncc(-c2ccccc2)o1)c1cc(-c2ccccc2)on1`, the activation is -0.837% (inactive).

As for `Oc1ccc(CN2CCC(Cc3ccccc3)CC2)c2cccnc12`, the activation is 22.2% (inactive).

Take `Cc1ccc(CNC(=O)c2cc(-c3ccccc3)on2)cc1`: the activation is -0.867% (inactive).

In the case of `CN1CCN(C(=O)c2cc(-c3ccccc3)on2)CC1`, the activation is -0.645% (inactive).

Turning to `Cc1ccc(NC(=O)c2cc(-c3ccccc3)on2)cn1`, the activation was 1.37% (inactive).
